Assay outcomes deposited in PubChem by several laboratories.
Most compounds without a hit are left out; they make up all but 2% or so of the library.
NR2E3 ag-1: agonists of human NR2E3 nuclear receptor. Q9Y5X4. CHO-S Gal4-NCOR/VP16-NR2E3 two-hybrid, luciferase. inhibition of corepressor binding, % at 3.98 µM. hit rate 0.35% among 360,000;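 active = inhibition above the mean of all tested compounds plus 3 SD, cut at about 70% in these data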;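 also: 0% = DMSO with NR2E3 transfected cells and 100% = cells lacking NR2E3 construct; higher means lower luciferase signal from less NR2E3 corepressor binding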
Rev-erbA mod: modulates human Rev-erb alpha binding to DNA; hit rate 0.79% among 370,000; P20393; AID 1259318; activity, % at 10 µM; Rev-erbα–FITC-DNA binding, fluorescence polarization, 90 min;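 active = activity above about 14%, limit read from the data; passing the limit was not always enough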;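 also: 0% = DMSO wells with 35 nM protein and 100% = DMSO wells with 750 nM protein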
Target sequence (P20393 whole entry, looked up): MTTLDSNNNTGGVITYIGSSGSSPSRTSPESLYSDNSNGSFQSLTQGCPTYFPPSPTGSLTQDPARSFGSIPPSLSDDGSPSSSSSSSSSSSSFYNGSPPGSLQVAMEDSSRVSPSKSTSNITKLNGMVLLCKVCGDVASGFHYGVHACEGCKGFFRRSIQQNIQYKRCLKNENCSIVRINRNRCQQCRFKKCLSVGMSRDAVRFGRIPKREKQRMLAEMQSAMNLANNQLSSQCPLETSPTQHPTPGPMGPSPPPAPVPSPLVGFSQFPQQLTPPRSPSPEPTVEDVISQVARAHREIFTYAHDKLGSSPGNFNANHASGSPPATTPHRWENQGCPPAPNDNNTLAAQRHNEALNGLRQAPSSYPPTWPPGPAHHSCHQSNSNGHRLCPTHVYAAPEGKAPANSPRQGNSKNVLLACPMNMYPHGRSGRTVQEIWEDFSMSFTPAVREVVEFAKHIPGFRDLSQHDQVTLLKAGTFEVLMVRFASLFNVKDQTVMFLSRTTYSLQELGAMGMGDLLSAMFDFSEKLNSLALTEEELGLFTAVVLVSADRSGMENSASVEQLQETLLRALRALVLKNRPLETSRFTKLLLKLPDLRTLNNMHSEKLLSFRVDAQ
Neddylation inh: inhibitors of human cullin neddylation. P61081+Q13564. TR-FRET cullin neddylation, biochemical. hit rate 0.58% among 360,000. calls only at 25 µM. AID 651699; in the data active = inhibition above about 36%
PG9 binder: small molecules binding HIV-1 gp120 antibody PG9; hit rate 0.43% among 360,000; inhibition, % at 6.7 µM; TR-FRET gp120-PG9 antibody binding; in the data active = inhibition above about 8.5%
NR2E3 ag-2: activates human photoreceptor nuclear receptor NR2E3; Q9Y5X4; GST-NR2E3/biotin-RetCOR TR-FRET, 1536-well; inhibition of corepressor binding, % at 4.78 µM; hit rate 0.12% among 320,000; AID 2300;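 active = percent inhibition above the cutoff of mean plus 3 SD of all tested compounds, set per screening campaign, cut at about 20% in these data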;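 also: 0% = DMSO wells and 100% = biotin wells as full block of FRET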
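System: GST-tagged NR2E3 plus biotinylated RetCOR corepressor; Buffer or medium: pH 7.5 Tris-based buffer; Probe or stimulus: RetCOR corepressor, biotinylated, 7 nM; Doses: compound at 4.8 µM, single dose; Schedule: 5 h incubation at 4 °C; Technique: time-resolved FRET; Evaluation: percent inhibition of TR-FRET ratio; Replication: one well per compound, singlicate testing.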
Neddyl inh conf: confirmation of human cullin neddylation inhibitors. shares compounds with Neddylation inh. TR-FRET cullin neddylation biochemical assay. calls only at 25 µM. hit rate 13% among 1,800. AID 652217; in the data active = inhibition above about 40%;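 also: neddylation substrate is the cullin 1 ring ligase complex with SKP2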
Numbers without * were called inactive; i = inactive; . = no result shown; + = active, no number.

SMILES | NR2E3 ag-1 | Rev-erbA mod | Neddylation inh | PG9 binder | NR2E3 ag-2 | Neddyl inh conf
CC(NC(=O)c1cccc(N(C)C)c1)c1ccc(-n2ccnc2)cc1 (stereo not given) | 35 | -4 | + | -2 | 2 | i
Oc1ccccc1/C=N/NC(=S)NCCc1ccccc1 | 41 | -2 | + | 0 | . | i
CCCCCCCCCCCCCCCCCCCCCCCCCCCCO | . | -5 | . | . | . | .
COc1ccc(C(=O)Nc2ccc(NC(=O)c3ccccc3)cc2)cc1S(=O)(=O)N1CCOCC1 | -29 | 0 | + | 0 | -1 | i
O=C(NS(=O)(=O)Oc1ccccc1F)OC[C@@H]1CCCN2CCCCC12 (stereo not given in full) | -8 | 1 | i | -1 | 3 | .
COCCNC(=O)COC(=O)c1cc(-c2ccc(OC)cc2)nc2ccccc12 | -62 | -6 | + | 0 | 2 | .
Nc1sc(Cc2ccccc2)cc1C(=O)NC1CCCCC1 | . | 3 | i | 0 | . | .
Cc1ccc(S(=O)(=O)Nc2nc3ccccc3nc2NCC2CCCO2)cc1 (stereo not given) | -14 | 2 | + | 0 | -1 | i
CN(CC(=O)Nc1ccccc1Cl)C(=O)COC(=O)c1ccc(-c2ccc(O)cc2)cc1 | 11 | -2 | + | -2 | . | .
COC(=O)[C@H](Cc1ccccc1)N1Cc2ccccc2Oc2cc(Br)ccc2S1(=O)=O | . | 8 | . | 1 | . | .
COc1cccc(N(C(=O)c2snc(C(N)=O)c2N)C(C(=O)NCc2ccccc2)c2ccc(O)cc2)c1 (stereo not given) | -18 | 3 | + | 1 | 0 | +
CN(Cc1ccccc1)C(=O)CSc1nc2c(c(C(F)(F)F)n1)CCc1ccccc1-2 | -9 | 11 | i | -1 | 1 | .
Cc1cc(/C=C\c2ccc3cc(N(C)C)ccc3[n+]2C)c(C)n1-c1ccccc1 | 100* | . | i | . | 5 | .
O=C(NCc1ccccc1)c1nc(-c2c(F)cccc2F)oc1-c1ccccc1 | . | 4 | + | 0 | . | .
O=C(NC(=S)Nc1ccc2oc(=O)ccc2c1)c1ccccc1F | -18 | 0 | i | 0 | 1 | .
CCOCCn1c2ccccc2c2nc3ccccc3nc21 | -18 | -5 | + | 0 | 0 | i
O=C(CCCl)N1CCN(c2nc(-c3ccccc3)cs2)CC1 | -88 | 1 | i | -4 | -3 | .
COc1cc(C(O)c2nc(-c3cc(F)cc(F)c3)cs2)ccc1F (stereo not given) | 0 | 11 | i | 0 | . | .
S=c1[nH]nc(-c2cc(-c3ccccc3)n[nH]2)n1/N=C/C=C/c1ccco1 | -35 | -5 | + | 1 | -1 | i
CCOC(=O)[C@]12CCCCC/C=C\1N(Cc1ccc(OC)cc1)C(=O)[C@H]2CC(=O)NCCCOC | . | 3 | . | . | . | .
COc1cccc(-c2ccc(C#N)c(OC(=O)c3c(Cl)cccc3Cl)n2)c1 | -30 | 0 | . | 0 | -3 | .
Cc1nc(N2CCOCC2)c2c(C)c(C(=O)Nc3ccc(F)cc3F)sc2n1 | 4 | 0 | i | -1 | 2 | .
COc1ccc(C2CC(c3ccccc3)Nc3nc(NC(=O)c4ccco4)nn32)cc1 (stereo not given) | -21 | 0 | + | 0 | 0 | i
Clc1cccc(-c2cc3nc4c(c(N5CCOCC5)n3n2)CCCC4)c1 | -97 | 1 | . | 3 | -2 | .
Cc1cc(Cl)ccc1NC(=O)C(=O)N/N=C/c1ccc2c(c1)OCO2 | -12 | -1 | + | 0 | 2 | i
SMILES | NR2E3 ag-1 | Rev-erbA mod | Neddylation inh | PG9 binder | NR2E3 ag-2 | Neddyl inh conf
CC1=CC2(C(Cc3ccccc3)N(CC3CC3)C(=NC(=O)c3ccccc3)N2C(=O)OCc2ccccc2)n2c(=O)n(-c3ccccc3)c(=O)n2C1 (stereo not given) | . | -2 | . | . | . | .
CN1C(=O)c2cc(NC(=O)Nc3ccccc3)ccc2OC[C@H]2O[C@@H](CC(=O)NC3Cc4ccccc4C3)CC[C@@H]21 | . | 13 | . | . | . | .
COc1ccccc1-c1ccc2nnc(SC)n2n1 | -1 | 0 | + | -2 | -3 | i
COCCOC(=O)C(C#N)c1nc2ccccc2nc1N1CCCC1 (stereo not given) | 4 | -3 | + | -1 | -6 | i
Fc1cccc(NC(=S)Nc2cccc3ccccc23)c1 | 6 | 3 | i | 0 | 1 | .
Cc1ccccc1NC(=O)Cn1nnc(-c2ccncc2)n1 | . | -4 | . | . | . | .
O=C1CS/C(=N/N=C/c2ccccc2)N1c1ccc(O)cc1 | -5 | -9 | i | 1 | -1 | .
Cn1cccc1C(=O)N1CCN(S(=O)(=O)c2ccc(F)cc2)CC1 | . | -3 | . | . | . | .
O=C1NC(Cc2ccc(O)cc2)c2nc3ccc(Cl)cc3c(=O)n2-c2cc3ccccc3cc21 (stereo not given) | -21 | 2 | i | 0 | . | .
N#Cc1ccc(NC(=O)c2cc(=O)c3ccccc3o2)cc1 | 3 | -3 | + | -2 | -1 | i
CC(C)(C)c1ccc(NC(=O)C2CCCN(c3cnccn3)C2)cc1 (stereo not given) | 2 | 2 | + | -1 | 2 | i
CCOc1ccc(-n2c(COc3ccccc3)nnc2SCC(=O)Nc2ccc(OCc3ccccc3)cc2)cc1 | . | 4 | . | . | . | .
Cc1ccc(S(=O)(=O)c2cc3c(=O)n4ccccc4nc3n(C)c2=N)cc1 | 0 | -2 | + | -2 | 4 | i
Cc1ccc(S(=O)(=O)N2CCCC(C(=O)NCc3ccco3)C2)cc1 (stereo not given) | . | -6 | . | . | . | .
O=c1[nH]cnc2sc3c(c12)CCN(Cc1ccccc1)C3 | -9 | 0 | + | 0 | 7 | i
CC(C)(C)C1C/C(=C/c2ccccn2)C(=O)/C(=C/c2ccccn2)C1 (stereo not given) | 96* | . | i | . | 1 | .
Cc1[nH]c2ccccc2c1C(=O)C(C)OC(=O)c1ccc(NC(=O)CC#N)cc1 (stereo not given) | 26 | 2 | i | 0 | 2 | .
Nc1nc2n(n1)C(c1cccc(Br)c1)CC(c1ccc(F)cc1)N2 (stereo not given) | -4 | -5 | + | -2 | -1 | i
CC(CCc1ccccc1)NC(=O)COC(=O)c1cccc(N(C)C)c1 (stereo not given) | -23 | -1 | + | 0 | 2 | i
COCCCNC(=S)N(CCO)Cc1cc2cc3c(cc2[nH]c1=O)OCO3 | -8 | -6 | + | -2 | . | i
Cc1cc(=O)oc2c3c(cc(OCC(=O)N[C@@H](CC(C)C)C(=O)O)c12)OC(C)(C)CC3 | -22 | 2 | . | 2 | 0 | .
O=C1c2cccnc2-c2ncccc21 | -12 | 6 | i | -1 | 1 | .
NC1=NC(=O)/C(=C/c2c(OS(=O)(=O)c3ccc(Cl)cc3)ccc3ccccc23)S1 | 10 | -7 | + | -3 | 4 | i
CCCCn1c(NC(=O)c2ccccc2Cl)c(C#N)c2nc3ccccc3nc21 | 96* | . | . | 6 | 19 | .
